Here are results for 5 molecules from ChEMBL document CHEMBL1141461, “Polyene antibiotics from Streptomyces mediocidicus” (2007).

Molecules are shown by their SMILES. Converted amounts (≈) assume the structure as drawn.

Common to all, as to format: functional
Experiment [1] relates to Aspergillus fumigatus. Kind of experiment: Antifungal activity against Aspergillus fumigatus GC 3092.
The subject of experiment [2] is Pichia kudriavzevii. Description: Antifungal activity against Candida Krussii GC 3067. The essentials: (§1)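 Yeast MIC by broth microdilution in RPMI-1640. Agent at final 0.03-128 µg/mL, yeast inoculum 0.5-2.5 × 10^3 cfu/mL. MIC read after 48 h incubation at 30 °C.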
Experiment [3] relates to Candida albicans. Description: Antifungal activity against Candida albicans GC 3066. The gist of the method:
as §1

Experiment [4] relates to Aspergillus niger. Kind of experiment: Antifungal activity against Aspergillus niger GC 3091.
In experiment [5] the test system is Candida albicans. Description: Antifungal activity against Candida albicans GC 3065. The gist of the method: as §1
For experiment [6], the system named is Kluyveromyces marxianus. Kind of experiment: Antifungal activity against Candida pseudotropicalis GC 3070. The gist of the method: as §1
The test system of experiment [7] is Diutina rugosa. Description: Antifungal activity against Candida rugosa GC 3077. The essentials:
as §1

Experiment [8] deals with Candida tropicalis. Description: Antifungal activity against Candida tropicalis GC 3080. The essentials: as §1
Experiment [9] concerns Candida albicans. Kind of experiment: Antifungal activity against Candida albicans GC 3064. The gist of the method: as §1
Experiment [10] deals with Candida parapsilosis. Kind of experiment: Antifungal activity against Candida parapsilosis GC 3075. The conditions noted are these: Lodderomyces parapsilosis. The gist of the method:
as §1

The test system of experiment [11] is Candida tropicalis. Kind of experiment: Antifungal activity against Candida tropicalis GC 3081. The essentials: as §1
Experiment [12] relates to Clavispora lusitaniae. Kind of experiment: Antifungal activity against Candida lusitaniae GC 3068. The essentials:
as §1

Experiment [13] has as its system Candida parapsilosis. Kind of experiment: Antifungal activity against Candida parapsilosis GC 3074. The conditions noted are these: Lodderomyces parapsilosis. The essentials:
as §1

For experiment [14], the system named is Candida parapsilosis. Kind of experiment: Antifungal activity against Candida parapsilosis GC 3076. The conditions noted are these: Lodderomyces parapsilosis. The essentials:
as §1

One may read the MIC as the least concentration at which growth counts as inhibited. Lower therefore signals a more susceptible organism. On to `COC(=O)/C(C)=C/C=C/C=C/CC/C=C/C(C)C(O)C(C)C(O)/C=C/C=C/C=C/C=C/C=C/C=C/CC(OS(=O)(=O)O)C(C)C(=O)CC(O)CC(O)/C=C/CC(O)CC(O)CC(O)/C=C/CC(O)CC(O)/C=C/CC(O)CC(O)CCCN` (stereo not given), for which the MIC in experiment [1] is more than 128 µg/mL; in experiment [2], 8 µg/mL (≈ 6.72 µM); in [3] it was 32 µg/mL (≈ 26.9 µM); in experiment [4], more than 128 µg/mL; in experiment [5] it was 16 µg/mL (≈ 13.4 µM); in experiment [6], 8 µg/mL (≈ 6.72 µM). The MIC in [7] is 8 µg/mL (≈ 6.72 µM); in [8] it was 16 µg/mL (≈ 13.4 µM); in experiment [9] it was 16 µg/mL (≈ 13.4 µM); in experiment [10], more than 128 µg/mL; in [11] it was 32 µg/mL (≈ 26.9 µM); in experiment [12], 16 µg/mL (≈ 13.4 µM). Further, the minimal inhibitory concentration (MIC) in [13] is 128 µg/mL (≈ 108 µM); in experiment [14], more than 128 µg/mL.
Regarding `C[C@@H]1[C@H](O)[C@@H](C)/C=C/C=C/C=C/C=C/C=C/C=C/C=C/[C@H](O[C@@H]2O[C@H](C)[C@@H](O)[C@H](N)[C@@H]2O)C[C@@H]2O[C@](O)(C[C@@H](O)C[C@@H](O)[C@H](O)CC[C@@H](O)C[C@@H](O)CC(=O)O[C@H]1C)C[C@H](O)[C@H]2C(=O)O` [AMPHOTERICIN B], the MIC came to 0.25 µg/mL (≈ 0.271 µM) in [1]; 0.5 µg/mL (≈ 0.541 µM) in experiment [2]; 0.25 µg/mL (≈ 0.271 µM) in experiment [3]; 0.25 µg/mL (≈ 0.271 µM) in [4]; 0.25 µg/mL (≈ 0.271 µM) in [5]; 0.25 µg/mL (≈ 0.271 µM) in [6]. Also, the MIC in experiment [7] stood at 0.5 µg/mL (≈ 0.541 µM); in experiment [8], 0.5 µg/mL (≈ 0.541 µM); in [9] it was 0.5 µg/mL (≈ 0.541 µM); in experiment [10], 0.5 µg/mL (≈ 0.541 µM); in experiment [11], 0.5 µg/mL (≈ 0.541 µM); in [12] it was 0.25 µg/mL (≈ 0.271 µM). For the same molecule, the MIC stood at 0.25 µg/mL (≈ 0.271 µM) in [13] and 0.5 µg/mL (≈ 0.541 µM) in experiment [14].
For the molecule `C\C(=C/C=C/C=C/CC/C=C/C(C)C(O)C(C)C(O)/C=C/C=C/C=C/C=C/C=C/C=C/CC(OS(=O)(=O)O)C(C)C(=O)CC(O)CC(O)/C=C/CC(O)CC(O)CC(O)/C=C/CC(O)CC(O)/C=C/CC(O)CC(O)CCCNC(=N)N)C(=O)O` (stereo not given) [CLETHRAMYCIN], the MIC in [1] is more than 128 µg/mL; in experiment [2], 2 µg/mL (≈ 1.64 µM); in [3], 4 µg/mL (≈ 3.28 µM); in experiment [4], 4 µg/mL (≈ 3.28 µM); in [5], 4 µg/mL (≈ 3.28 µM); in experiment [6], 2 µg/mL (≈ 1.64 µM). The minimal inhibitory concentration (MIC) was 4 µg/mL (≈ 3.28 µM) in experiment [7]; 16 µg/mL (≈ 13.1 µM) in experiment [8]; 4 µg/mL (≈ 3.28 µM) in [9]; 16 µg/mL (≈ 13.1 µM) in [10]; 8 µg/mL (≈ 6.57 µM) in [11]; 4 µg/mL (≈ 3.28 µM) in experiment [12]. The MIC in experiment [13] and in experiment [14] was 16 µg/mL (≈ 13.1 µM) each time.
For the molecule `C\C(=C/C=C/C=C/CC/C=C/C(C)C(O)C(C)C(O)/C=C/C=C/C=C/C=C/C=C/C=C/CC(OS(=O)(=O)O)C(C)C(=O)CC(O)CC(O)/C=C/CC(O)CC(O)CC(O)/C=C/CC(O)CC(O)/C=C/CC(O)CC(O)CCCN)C(=O)O` (stereo not given) [MEDIOMYCIN A], the MIC in experiment [1] came out at 128 µg/mL (≈ 109 µM); in experiment [2], 2 µg/mL (≈ 1.7 µM); in experiment [3], 4 µg/mL (≈ 3.4 µM); in experiment [4], 1 µg/mL (≈ 0.85 µM); in [5] it was 2 µg/mL (≈ 1.7 µM); in experiment [6] it was 1 µg/mL (≈ 0.85 µM). Further, the MIC was found to be 2 µg/mL (≈ 1.7 µM) in experiment [7]; 16 µg/mL (≈ 13.6 µM) in [8]; 2 µg/mL (≈ 1.7 µM) in experiment [9]; 16 µg/mL (≈ 13.6 µM) in [10]; 8 µg/mL (≈ 6.8 µM) in experiment [11]; 2 µg/mL (≈ 1.7 µM) in experiment [12]. The MIC in experiment [13] and in experiment [14] was 16 µg/mL (≈ 13.6 µM) each time.
Take `C\C(=C/C=C/C=C/CC/C=C/C(C)C(O)C(C)C(O)/C=C/C=C/C=C/C=C/C=C/C=C/CC(O)C(C)C(=O)CC(O)CC(O)/C=C/CC(O)CC(O)CC(O)/C=C/CC(O)CC(O)/C=C/CC(O)CC(O)CCCN)C(=O)O` (stereo not given) [MEDIOMYCIN B]: the MIC in experiment [1] worked out at 16 µg/mL (≈ 14.6 µM); in experiment [2] it was 1 µg/mL (≈ 0.912 µM); in experiment [3] it was 1 µg/mL (≈ 0.912 µM); in experiment [4], 1 µg/mL (≈ 0.912 µM); in [5], 1 µg/mL (≈ 0.912 µM); in experiment [6] it was 1 µg/mL (≈ 0.912 µM). In addition, the MIC in experiment [7] is 1 µg/mL (≈ 0.912 µM); in experiment [8], 2 µg/mL (≈ 1.82 µM); in experiment [9], 1 µg/mL (≈ 0.912 µM); in experiment [10], 4 µg/mL (≈ 3.65 µM); in experiment [11], 2 µg/mL (≈ 1.82 µM); in experiment [12], 2 µg/mL (≈ 1.82 µM). The MIC in experiment [13] and in experiment [14] was 2 µg/mL (≈ 1.82 µM) in each case.
